# From ChEMBL document CHEMBL5385958, “Psammaplin A and Its Analogs Attenuate Oxidative Stress in Neuronal Cells through Peroxisome Proliferator-Activated Receptor γ Activation” (J Nat Prod, 2024)
# The source made the active and inactive calls. The rule behind the calls is not given here.
# Tests used:
# [1] = test system: SH-SY5Y; assay: Inhibition of mPTP opening in human SH-SY5Y cells assessed as decrease in cyclophilin D protein expression at 0.001 uM incubated for 6 hrs by Western blot analysis; type: cell-based
# Outline: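 15 μg cytosolic protein run on 4–20% SDS-PAGE, probed with anti-cyclophilin antibody 1:1000, bands normalized to actin. Three replicates in duplicate; percentage of untreated or H2O2 control.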
# [2] = biological target: T1, Peroxisome proliferator-activated receptor gamma (Homo sapiens) (UniProt P37231); assay: Activation of PPARgamma in H2O2 induced human SH-SY5Y cells assessed as increase in PPARgamma nucleus translocation incubated for 6 hrs by Western blot analysis; type: cell-based; details: filed as activator
# T1 sequence (whole entry): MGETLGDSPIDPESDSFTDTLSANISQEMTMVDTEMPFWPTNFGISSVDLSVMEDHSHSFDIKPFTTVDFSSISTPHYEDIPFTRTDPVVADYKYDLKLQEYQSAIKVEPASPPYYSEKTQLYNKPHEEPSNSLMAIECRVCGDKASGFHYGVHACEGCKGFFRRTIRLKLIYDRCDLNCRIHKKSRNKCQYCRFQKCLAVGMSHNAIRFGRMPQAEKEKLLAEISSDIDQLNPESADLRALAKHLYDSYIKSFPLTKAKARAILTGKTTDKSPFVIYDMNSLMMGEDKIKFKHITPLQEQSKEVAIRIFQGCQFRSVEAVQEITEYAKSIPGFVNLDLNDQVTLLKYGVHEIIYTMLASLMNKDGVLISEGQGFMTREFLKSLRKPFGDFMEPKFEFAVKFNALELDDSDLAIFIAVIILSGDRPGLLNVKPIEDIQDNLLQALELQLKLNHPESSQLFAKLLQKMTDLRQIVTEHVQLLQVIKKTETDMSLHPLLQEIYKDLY
# Outline: (§1)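 Western blot on SH-SY5Y cells (1 × 10^6/well) treated 6 h, with or without 150 μM H2O2. Hypotonic lysis gave cytosolic fraction; nuclear extraction buffer gave nuclear fraction. 10 μg nuclear or 15 μg cytosolic protein per lane, anti-PPARγ 1:1000. Bands normalized to lamin B1 (nuclear) or actin (cytosolic); translocation expressed as nuclear/cytosolic ratio. Three replicates in duplicate.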
# [3] = test system: SH-SY5Y; assay: Antioxidant activity in human SH-SY5Y cells assessed as recovery of H2O2 decreased GSH level at 1 uM incubated for 30 min by fluorescence based microplate reader assay relative to control (reference value: 83 +/- 2%); type: functional; set-up: scale not given: the % may be the effect or the level left; details: 0.5 h
# [4] = test system: SH-SY5Y; assay: Antioxidant activity in human SHSY-5Y cells assessed as protection against H2O2 induced loss of cell viability at 0.01 uM incubated for 6 hrs in presence of H2O2 by MTT assay (reference value: 76 +/- 4%); type: functional
# Outline: (§2)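 Neuroprotection by MTT: SH-SY5Y cells (5 × 10^4/well) cotreated 6 h with agent plus 150 μM H2O2; vitamin E 25 μM as positive control. Cells washed with Locke's buffer, given 500 μg/mL MTT for 1 h at 37 °C, solubilized with 5% SDS, absorbance read at 595 nm. Saponin 1 mg/mL death control subtracted. Triplicate, three independent times.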
# [5] = test system: SH-SY5Y; assay: Inhibition of H2O2 induced ROS release in human SH-SY5Y cells at 0.001 uM incubated for 6 hrs by carboxy-H2DCFDA staining based assay; type: functional; set-up: scale not given: the % may be the effect or the level left
# Outline: (§3)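 ROS measurement: SH-SY5Y cells exposed to agent and 150 μM H2O2 for 6 h, washed with serum-free medium and loaded with 20 μM carboxy-H2DCFDA for 1 h at 37 °C, then PBS for 30 min. Fluorescence read by plate reader. Vitamin E 25 μM as positive control. Triplicate, three independent times; percentage of untreated control.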
# [6] = test system: SH-SY5Y; assay: Antioxidant activity in human SH-SY5Y cells assessed as protection against H2O2 induced loss of cell viability at 0.001 uM incubated for 6 hrs in presence of H2O2 by MTT assay (reference value: 76 +/- 4%); type: functional; outline: as §2
# [7] = biological target: T1, Peroxisome proliferator-activated receptor gamma (Homo sapiens); assay: Activation of PPARgamma in H2O2 induced human SH-SY5Y cells assessed as increase in glutathione peroxidase 1 mRNA expression incubated for 6 hrs by qPCR analysis; type: cell-based; details: filed as activator
# Outline: (§4)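 qPCR on SH-SY5Y cells (1 × 10^6/well, attached 24 h) given test agent together with 150 μM H2O2 for 6 h. Total RNA extracted, reverse transcribed with oligo-dT, amplified with SYBR Green and gene-specific primers (CAT, SOD1, GPx1). RPLP0 used as internal normalizer; ΔΔCt relative to H2O2-control calibrator. Three independent replicates in triplicate; rosiglitazone 10 μM as positive control.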
# [8] = biological target: T1, Peroxisome proliferator-activated receptor gamma (Homo sapiens); assay: Activation of PPARgamma in human SH-SY5Y cells assessed as increase in glutathione peroxidase 1 mRNA expression incubated for 6 hrs by qPCR analysis; type: cell-based; details: filed as activator
# Outline: (§5)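 SH-SY5Y cells (1 × 10^6/well, 24 h attachment) exposed to test agent alone for 6 h. RNA extracted, cDNA made with oligo-dT primers, SYBR Green qPCR for CAT, GPx1, Nrf2 or SOD1. Expression normalized to RPLP0 and calculated by ΔΔCt against untreated control calibrator. Three independent replicates performed in triplicate; rosiglitazone 10 μM as positive control.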
# [9] = test system: SH-SY5Y; assay: Cytotoxicity against human SH-SY5Y cells assessed as reduction in cell viability at 0.001 to 1 uM incubated for 24 hrs by MTT assay; type: toxicity, cell-based; details: dose 0.001-1 µM
# Outline: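 MTT viability of SH-SY5Y cells (5 × 10^4/well) after 24 h exposure to 0.001, 0.01, 0.1 and 1 μM. 500 μg/mL MTT for 1 h at 37 °C after Locke's buffer wash; SDS solubilization; absorbance at 595 nm with 1 mg/mL saponin blank subtracted. DMSO vehicle below 0.5%. Triplicate, three independent times.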
# [10] = biological target: T1, Peroxisome proliferator-activated receptor gamma (Homo sapiens); assay: Activation of PPARgamma in human SH-SY5Y cells assessed as increase in Nrf2 mRNA expression level at 0.001 uM incubated for 6 hrs by qPCR analysis; type: cell-based; details: filed as activator; outline: as §5
# [11] = test system: SH-SY5Y; assay: Antioxidant activity in human SH-SY5Y cells assessed as reversal of H2O2 induced mitochondrial membrane depolarization at 0.001 uM incubated for 6 hrs by TMRM staining based microplate reader analysis (reference value: 76 +/- 2%); type: functional
# Outline: (§6)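 SH-SY5Y cells (5 × 10^4/well) cotreated with agent and 150 μM H2O2 for 6 h, then loaded with 1 μM TMRM for 30 min at 37 °C. Cells lysed with 50% H2O/DMSO; fluorescence read at 535/590 nm. Vitamin E 25 μM as positive control. Data expressed as percentage of untreated control cells. Triplicate, three independent times.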
# [12] = biological target: T1, Peroxisome proliferator-activated receptor gamma (Homo sapiens); assay: Activation of PPARgamma in human SH-SY5Y cells assessed as increase in PPARgamma nucleus translocation at 0.001 uM incubated for 6 hrs by Western blot analysis; type: cell-based; details: filed as activator; outline: as §1
# [13] = test system: SH-SY5Y; assay: Inhibition of H2O2 induced ROS release in human SH-SY5Y cells at 1 uM incubated for 6 hrs by carboxy-H2DCFDA staining based assay; type: functional; set-up: scale not given: the % may be the effect or the level left; outline: as §3
# [14] = test system: SH-SY5Y; assay: Inhibition of mPTP opening in human SH-SY5Y cells assessed as increase in calcein fluorescence signal by flow cytometry analysis relative to control; type: cell-based; details: dose or concentration not given here
# Outline: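 mPTP assay: detached SH-SY5Y cells in PBS with 0.6 mM CaCl2 loaded with calcein-AM for 15 min at 37 °C. 0.4 mM CoCl2 plus 0.001 μM agent added for 15 min, then 1 mM TBHP for 3 min.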
# [15] = biological target: T1, Peroxisome proliferator-activated receptor gamma (Homo sapiens); assay: Activation of PPARgamma in H2O2 induced human SH-SY5Y cells assessed as increase in catalase mRNA expression level incubated for 6 hrs by qPCR analysis; type: cell-based; details: filed as activator; outline: as §4
# [16] = biological target: T1, Peroxisome proliferator-activated receptor gamma (Homo sapiens); assay: Activation of PPARgamma in human SH-SY5Y cells at 1 uM incubated for 6 hrs relative to control; type: cell-based; details: filed as activator
# Outline: (§7)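 Nuclear extracts from SH-SY5Y cells (1 × 10^6/well) treated 6 h with 0.001–1 μM agent; rosiglitazone 10 μM as positive control. PPARγ DNA-binding activity measured by ELISA-type transcription factor kit. Absorbance corrected by Bradford protein content and expressed as percentage of control cells. Three independent experiments.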
# [17] = test system: SH-SY5Y; assay: Antioxidant activity in human SH-SY5Y cells assessed as reversal of H2O2 induced mitochondrial membrane depolarization at 0.001 to 0.1 uM incubated for 6 hrs by TMRM staining based microplate reader analysis; type: functional, cell-based; details: dose 0.001-0.1 µM; outline: as §6
# [18] = test system: SH-SY5Y; assay: Antioxidant activity in human SH-SY5Y cells assessed as protection against H2O2 induced loss of cell viability at 0.001 to 0.1 uM incubated for 6 hrs in presence of H2O2 by MTT assay; type: functional, cell-based; details: dose 0.001-0.1 µM; outline: as §2
# [19] = test system: SH-SY5Y; assay: Inhibition of H2O2 induced ROS release in human SH-SY5Y cells at 25 uM incubated for 6 hrs by carboxy-H2DCFDA staining based assay; type: functional, cell-based; set-up: scale not given: the % may be the effect or the level left; outline: as §3
# [20] = test system: SH-SY5Y; assay: Antioxidant activity in human SH-SY5Y cells assessed as protection against H2O2 induced loss of cell viability at 25 uM incubated for 6 hrs in presence of H2O2 by MTT assay; type: functional, cell-based; outline: as §2
# [21] = test system: SH-SY5Y; assay: Antioxidant activity in human SH-SY5Y cells assessed as recovery of H2O2 decreased GSH level at 0.001 to 1 uM incubated for 30 min by fluorescence based microplate reader assay; type: functional, cell-based; details: dose 0.001-1 µM
# [22] = biological target: T1, Peroxisome proliferator-activated receptor gamma (Homo sapiens); assay: Activation of PPARgamma in human SH-SY5Y cells assessed as increase in superoxide dismutase 1 mRNA expression at 0.001 uM incubated for 6 hrs by qPCR analysis; type: cell-based; details: filed as activator; outline: as §5
# [23] = test system: SH-SY5Y; assay: Inhibition of H2O2 induced ROS release in human SH-SY5Y cells at 0.001 to 1 uM incubated for 6 hrs by carboxy-H2DCFDA staining based assay; type: functional; set-up: scale not given: the % may be the effect or the level left; details: dose 0.001-1 µM; outline: as §3
# [24] = biological target: T1, Peroxisome proliferator-activated receptor gamma (Homo sapiens); assay: Activation of PPARgamma in human SH-SY5Y cells assessed as transcription activity at 0.001 to 0.1 uM incubated for 6 hrs; type: cell-based; details: filed as activator, dose 0.001-0.1 µM; outline: as §7
Molecule,inhibition [1],Activity [2] [%],Activity [3] [%],Activity [7],Activity [8],Activity [9],Activity [10],Activity [12] [%],Activity [13] [%],inhibition [14] [%],Activity [15],Activity [17],Activity [18],also measured
O=C(NCCSSCCNC(=O)/C(Cc1ccc(O)c(Br)c1)=N/O)/C(Cc1ccc(O)c(Br)c1)=N/O [PSAMMAPLIN A],inactive,150,120,Active,Active,Non-Toxic,Active,136,96,,,,,Activity [4]: 96%; Activity [5]: 101%; Activity [6]: 100%; Activity [11]: 100%
CN(CCOc1ccc(CC2SC(=O)NC2=O)cc1)c1ccccn1 (centres undefined),,139,,,,,,,,,,,,
CC(C)(C)OO,,,,,,,,,,54,,,,
O=C(NCCSSCCNC(=O)/C(Cc1cc(O)c(O)c(Br)c1)=N\O)/C(Cc1ccc(O)c(Br)c1)=N\O,inactive,177,117,Active,Active,Non-Toxic,Active,151,99,,Active,Active,Active,Activity [16]: 130%
VITAMIN E,,,,,,,,,,,,,,Activity [19]: 101%; Activity [20]: 106%
O=C(NCCSSCCNC(=O)/C(Cc1cc(Br)c(O)c(-c2cc(C/C(=N\O)C(=O)NCCSSCCNC(=O)/C(Cc3ccc(O)c(Br)c3)=N/O)cc(Br)c2O)c1)=N/O)/C(Cc1ccc(O)c(Br)c1)=N/O [BISAPRASIN],inactive,,,Active,Active,Non-Toxic,Active,180,,92,Active,Active,Active,Activity [21]: Active; Activity [22]: Active; Activity [23]: 87%; Activity [24]: Active
